Holding throughout (assay type): functional
The test system of test [1] is Mus musculus. Description: Anticonvulsant activity in mouse assessed as inhibition of subcutaneous pentylenetetrazole-induced seizures at 20 mg/kg, po. Summed up: (§1)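 Male Kunming mice (20 ± 2.0 g) received oral test agent suspended in 0.5% carboxymethyl cellulose–0.9% saline. Pentylenetetrazole 70 mg/kg in 0.9% saline was then injected subcutaneously in the scruff of the neck. Protection meant no threshold seizure, i.e. no single clonic spasm episode lasting at least 5 s.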

The subject of test [2] is Mus musculus. Description: Anticonvulsant activity in mouse assessed as inhibition of subcutaneous pentylenetetrazole-induced seizures at 80 mg/kg, po. In outline: as §1
For test [3], the system named is Mus musculus. Description: Anticonvulsant activity in mouse assessed as inhibition of maximal electroshock-induced seizures at 7.5 mg/kg, po. In outline: (§2)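 Male Kunming mice (20 ± 2.0 g), 10 per group, given test agent orally as a suspension in 0.5% carboxymethyl cellulose–0.9% saline. After 1 h, a 25 mA shock was delivered through ear electrodes for 0.25 s. Protection was scored as abolition of the hind limb tonic extensor component. Results are given as animals protected/animals tested.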
A general note: The maximal electroshock test induces tonic seizures with an electrical stimulus.

In test [4] the test system is Mus musculus. The test can be described thus: Anticonvulsant activity in mouse assessed as inhibition of subcutaneous pentylenetetrazole-induced seizures at 40 mg/kg, po. Summed up:
as §1

For test [5], the system named is Mus musculus. Description: Anticonvulsant activity in mouse assessed as inhibition of maximal electroshock-induced seizures at 30 mg/kg, po. Summed up:
as §2

For test [6], the system named is Mus musculus. The test can be described thus: Anticonvulsant activity in mouse assessed as inhibition of maximal electroshock-induced seizures at 15 mg/kg, po. In outline:
as §2

Experimental findings from ChEMBL document CHEMBL1152834, “Synthesis and potential anticonvulsant activity of new N-3-substituted 5,5-cyclopropanespirohydantoins” (2009) are described below.

As a reminder, the inhibition in vivo is the relative decrease from the control value, in per cent.

For the compound `CCCCN1C(=O)NC2(CC2(C)C)C1=O` (stereo not drawn), the inhibition in vivo at 20 mg/kg with Mus musculus [1] worked out at 30%. Moreover, in the test on Mus musculus [2], the inhibition in vivo at 80 mg/kg worked out at 60%. Besides, the inhibition in vivo at 7.5 mg/kg with Mus musculus [3] came out at 20%. In addition, the inhibition in vivo at 40 mg/kg in the test with Mus musculus [4] is 40%. Further, the inhibition in vivo at 30 mg/kg in the test on Mus musculus [5] was found to be 90%. Further, the inhibition in vivo at 15 mg/kg in the test with Mus musculus [6] turned out to be 50%.
For the compound `CC1(C)CC12NC(=O)N(c1cc(Cl)cc(Cl)c1)C2=O` (stereo not drawn), in the test on Mus musculus [5], the inhibition in vivo at 30 mg/kg amounted to 50%.
Still for that read-out and setting: then `CC1(C)CC12NC(=O)N(Cc1ccccc1)C2=O` (stereo not drawn), with 70%.
On the same count and under the same terms, then `COc1ccc(N2C(=O)NC3(CC3(C)C)C2=O)cc1` (stereo not drawn), with 60%.
Take `CC1(C)CC12NC(=O)N(c1ccccc1)C2=O` (stereo not drawn): in the test on Mus musculus [1], the inhibition in vivo at 20 mg/kg worked out at 20%. The inhibition in vivo at 80 mg/kg in the test with Mus musculus [2] stood at 60%. In addition, the inhibition in vivo at 7.5 mg/kg with Mus musculus [3] amounted to 20%. Moreover, in the test on Mus musculus [4], the inhibition in vivo at 40 mg/kg is 40%. The inhibition in vivo at 30 mg/kg in the test with Mus musculus [5] turned out to be 80%. Also, in the test on Mus musculus [6], the inhibition in vivo at 15 mg/kg was 40%.
Consider `CC1(C)CC12NC(=O)N(c1ccc([N+](=O)[O-])cc1)C2=O` (stereo not drawn), for which the inhibition in vivo at 30 mg/kg with Mus musculus [5] worked out at 60%.
On to `CCCC(CCC)C(=O)O` [VALPROATE SODIUM], for which the inhibition in vivo at 20 mg/kg in the test with Mus musculus [1] turned out to be 30%. Also, in the test on Mus musculus [2], the inhibition in vivo at 80 mg/kg was 80%. Besides, in the test with Mus musculus [4], the inhibition in vivo at 40 mg/kg came to 50%.
Consider `CC1(C)CC12NC(=O)NC2=O` (stereo not drawn), for which, in the test on Mus musculus [5], the inhibition in vivo at 30 mg/kg came out at 50%.
Turning to `CCC(CO)N1C(=O)NC2(CC2(C)C)C1=O` (stereo not drawn), in the test on Mus musculus [1], the inhibition in vivo at 20 mg/kg turned out to be 20%. Moreover, the inhibition in vivo at 80 mg/kg in the test on Mus musculus [2] is 70%. In the test with Mus musculus [3], the inhibition in vivo at 7.5 mg/kg worked out at 30%. In addition, the inhibition in vivo at 40 mg/kg with Mus musculus [4] is 40%. Besides, the inhibition in vivo at 30 mg/kg in the test with Mus musculus [5] was 90%. Moreover, the inhibition in vivo at 15 mg/kg with Mus musculus [6] turned out to be 50%.
In the case of `CC1(C)CC12NC(=O)N(c1ccc(F)cc1)C2=O` (stereo not drawn), in the test with Mus musculus [1], the inhibition in vivo at 20 mg/kg amounted to 30%. Besides, the inhibition in vivo at 80 mg/kg in the test on Mus musculus [2] stood at 70%. For the same compound, the inhibition in vivo at 7.5 mg/kg with Mus musculus [3] came out at 30%. The inhibition in vivo at 40 mg/kg in the test with Mus musculus [4] came out at 50%. In the test on Mus musculus [5], the inhibition in vivo at 30 mg/kg is 80%. In addition, the inhibition in vivo at 15 mg/kg with Mus musculus [6] worked out at 50%.
`O=C1N=C(O)NC1(c1ccccc1)c1ccccc1` [PHENYTOIN SODIUM]: the inhibition in vivo at 7.5 mg/kg in the test with Mus musculus [3] stood at 20%. Besides, in the test with Mus musculus [5], the inhibition in vivo at 30 mg/kg stood at 90%. In addition, the inhibition in vivo at 15 mg/kg in the test on Mus musculus [6] came to 50%.
With `Cc1ccc(N2C(=O)NC3(CC3(C)C)C2=O)cc1` (stereo not drawn), the inhibition in vivo at 30 mg/kg with Mus musculus [5] stood at 50%.
Regarding `CC(C)N1C(=O)NC2(CC2(C)C)C1=O` (stereo not drawn), the inhibition in vivo at 30 mg/kg with Mus musculus [5] is 70%.
In the case of `CN1C(=O)NC2(CC2(C)C)C1=O` (stereo not drawn), the inhibition in vivo at 20 mg/kg with Mus musculus [1] turned out to be 20%. Further, in the test on Mus musculus [2], the inhibition in vivo at 80 mg/kg is 60%. The inhibition in vivo at 7.5 mg/kg in the test with Mus musculus [3] was found to be 40%. In addition, in the test with Mus musculus [4], the inhibition in vivo at 40 mg/kg came to 30%. Further, in the test on Mus musculus [5], the inhibition in vivo at 30 mg/kg was 90%. Further, the inhibition in vivo at 15 mg/kg in the test on Mus musculus [6] was determined as 50%.
